Assay outcomes deposited in PubChem BioAssay by Broad Institute.
Rows were chosen to be rich in hits. Some 3% of all compounds tested hit in one or more screens of this group.
NSD2 HMT inh: blocks human histone methyltransferase NSD2; O96028; NSD2 peptide methylation, AlphaScreen, 120 min; inhibition, % at 12.5 µM; actives 0.54% (n = 310,000); AID 743445; in the data active = inhibition above about 50%
esBAF inh: blocks esBAF chromatin remodeling in mouse ES cells; actives 2% (n = 350,000); reporter increase, % at 12.5 µM; Bmi1-luciferase knock-in reporter, 24 h; 100% = twice the neutral-well signal; in the data active = activation above about 40%; inconclusive = no clear call, values can overlap the other calls;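 also: a rise in the Bmi1 reporter signal indicates esBAF inhibition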
Wnt bcat act: activates Wnt/beta-catenin signaling in a reporter cell assay; activation, % at 9.35 µM; activator, plate reader; AID 743398; actives 1.2% (n = 300,000); in the data active = activation above about 30%, passing the limit was not always enough; inconclusive = no clear call, values can overlap the other calls
XiGFP reactiv: activators of X-chromosome reactivation in mouse fibroblasts; XiGFP mouse fibroblasts, % GFP-positive cells imaging, 3 d; cells co-treated with 5-aza-dC sensitizer; scaled so ellipticine positive control = 100%; activation, % at 7.58 µM; actives 0.055% (n = 360,000); AID 743238;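 active = mean normalized replicate activation at least 10% and every replicate at or above 10%; inconclusive = only one of the two criteria met; inactive = mean below 10% and not all replicates reach 10%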
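material = 68-5-11 XiGFP fibroblast line | medium = DMEM plus 5-aza-dC sensitizer | schedule = 3 days compound exposure | benchmarks = positive control ellipticine, 6 µM final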
MITF TRPM1 HTS: MITF TRPM1 promoter activation in melanoma cells | actives 0.75% (n = 300,000) | AID 588334 | activation, % at 12.5 µM | SK-MEL-5 TRPM1-promoter luciferase, 24 h; % of positive control, neutral wells = 0;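 active = mean activation of at least 80% with every replicate also reaching 80%; inconclusive = mean reaches 80% but some replicate falls short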
CASP6 VEID inh: caspase-6 (human) enzyme inhibition; inhibition, % at 12.5 µM; actives 0.53% (n = 350,000); purified caspase-6, Z-VEID-R110 cleavage fluorescence;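 active = mean inhibition across replicates at least about 35%, with every replicate also reaching that limit, limit read from the data; inconclusive = only one of the two criteria met; inactive = neither criterion met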
Of the large screens only hits and unclear results are named; the others gave an inactive call.

COc1ccc(NC(=O)c2ccc(NC(=O)c3cccs3)cc2)cc1	none (no result: esBAF inh)
O=C(NCCCO)c1cc([N+](=O)[O-])cc2c1C=Cc1ccccc1O2	CASP6 VEID inh 89
C[C@H](CO)N1C[C@H](C)[C@@H](CN(C)C(=O)Nc2ccc3c(c2)OCO3)OCc2ccccc2-c2c(n(C)c3ccccc23)C1=O	none (no result: NSD2 HMT inh, Wnt bcat act, MITF TRPM1 HTS)
CSc1ccc(NC(=O)Nc2ccc(C(=O)NCC(=O)O)cc2)cc1	CASP6 VEID inh 52 (no result: esBAF inh)
CC(=O)NC(NC(=S)Nc1ccccc1Br)C(Cl)(Cl)Cl (centres undefined)	none (no result: esBAF inh)
CC(C)(C)NC(=O)c1cccc(NC(=O)c2ccc3c(c2)C(=O)N(C(C)(C)C)C3=O)c1	none
Nc1ccccc1Sc1ccc(C(=O)c2ccccc2C(=O)O)cc1[N+](=O)[O-]	CASP6 VEID inh 46 (no result: esBAF inh, MITF TRPM1 HTS)
COc1cccc(C(=O)Nc2nc(C)cs2)c1	Wnt bcat act 44.3 (no result: XiGFP reactiv, CASP6 VEID inh)
O=C(N/N=C/c1cn(-c2ccccc2)nc1-c1ccc2c(c1)OCCO2)c1ccncc1	esBAF inh 53.3
Cc1csc(NC(=O)c2ccccc2)n1	none (no result: MITF TRPM1 HTS)
Cn1nccc1-c1ccc(C(=O)Nc2cccc(NS(C)(=O)=O)c2)c2occc12	esBAF inh 46 (no result: MITF TRPM1 HTS)
COc1ccc(C(=O)c2sc(Nc3ccc(NC(C)=O)cc3)nc2C)cc1	none (no result: MITF TRPM1 HTS)
Cc1nccc(-c2ccc3c(c2)OCO3)n1	none (no result: esBAF inh)
COc1ccc2c3c(n(C)c2c1)[C@@H](CO)NCC31CN(C(=O)Nc2ccc(F)cc2F)C1	none (no result: NSD2 HMT inh, esBAF inh, Wnt bcat act, MITF TRPM1 HTS, CASP6 VEID inh)
O=C(Nc1nc(-c2ccc3c(c2)OCCO3)cs1)C1CCCC1	Wnt bcat act 43.7, MITF TRPM1 HTS 144.0 (no result: esBAF inh)
C[C@@H]1CN([C@@H](C)CO)C(=O)c2c(c3ccccc3n2C)-c2ccccc2CO[C@H]1CN(C)Cc1ccccc1	none (no result: NSD2 HMT inh, esBAF inh, Wnt bcat act, MITF TRPM1 HTS, CASP6 VEID inh)
COCC(=O)Nc1ccc2c(c1)C(=O)N(C)[C@H]1CC[C@@H](CC(=O)NCc3cccc(F)c3)O[C@@H]1CO2	none (no result: NSD2 HMT inh, Wnt bcat act, MITF TRPM1 HTS, CASP6 VEID inh)
O=C(NCC(=O)N1CCC(Cc2ccccc2)CC1)c1ccccc1F	esBAF inh 53, Wnt bcat act 45 (no result: MITF TRPM1 HTS)
Cc1cc(C(=O)COC(=O)c2ccc(Cl)c(S(N)(=O)=O)c2)c(C)n1C1CC1	esBAF inh 77.8, Wnt bcat act 44.6, MITF TRPM1 HTS 97.2
O=C(N/N=C\c1cn(-c2ccccc2)nc1-c1ccccc1)c1ccc2c(c1)OCO2	esBAF inh 43.7 (no result: XiGFP reactiv, CASP6 VEID inh)
Cn1c(=O)c2c(nc(CN3CCc4ccccc4C3)n2CCCO)n(C)c1=O	none (no result: esBAF inh)
CN(C)C(=O)C[C@@H]1C[C@H]2c3cc(NC(=O)Nc4ccc(C(F)(F)F)cc4)ccc3O[C@H]2[C@@H](CO)O1	none (no result: NSD2 HMT inh, Wnt bcat act, MITF TRPM1 HTS)
Oc1cc(Nc2ccncc2)cc2cccnc12	none (no result: NSD2 HMT inh)
Cc1ccc(OCc2cc(C(=O)N3CCC(C(O)C(C)C)CC3)no2)cc1C (centres undefined)	none
CCCNC(=O)[C@H]1[C@H](CO)[C@H]2Cn3c(ccc(-c4cccnc4)c3=O)[C@H]2N1Cc1cocn1	none (no result: NSD2 HMT inh, esBAF inh, Wnt bcat act, MITF TRPM1 HTS)
COc1ccc(C(O)c2nc(-c3cccc(CO)c3)cs2)cc1 (centres undefined)	none (no result: MITF TRPM1 HTS)
O=C(NCCO)c1cccc(Cl)c1	none (no result: Wnt bcat act, XiGFP reactiv, MITF TRPM1 HTS, CASP6 VEID inh)
O=C(Nc1nnc(SCc2ccccc2)s1)C1=COCCO1	esBAF inh 67
O=C(CCCCl)Nc1nc(-c2ccc3c(c2)OCCO3)cs1	MITF TRPM1 HTS 87.5
O=C(c1ccc(F)cc1)N1CC(=O)N2[C@H](CO)[C@@H](c3ccc(-c4ccccc4)cc3)[C@H]2C1	none (no result: NSD2 HMT inh, esBAF inh, Wnt bcat act, MITF TRPM1 HTS)
Cc1csc(NC(=O)c2ccc(COc3ccccc3)o2)n1	esBAF inh 63.2
C=CCn1c(CC(=O)OC)csc1=Nc1ccc(C(C)=O)cc1	esBAF inh 55 (no result: XiGFP reactiv)
COc1ccc(NC(=O)N(C)C[C@H]2OCCCC[C@@H](C)Oc3ccc(NC(=O)C4CCCCC4)cc3C(=O)N([C@@H](C)CO)C[C@H]2C)cc1	none (no result: NSD2 HMT inh, Wnt bcat act, MITF TRPM1 HTS)
Cc1ccc(NC(=O)c2cnn(-c3ccccc3)c2NC(=O)c2ccco2)cc1C	esBAF inh 55 (no result: NSD2 HMT inh, XiGFP reactiv, CASP6 VEID inh)
O=C(c1ccc(F)cc1)N1CC(=O)N2[C@H](CO)[C@H](c3ccc(C#CCC4CCCC4)cc3)[C@H]2C1	none (no result: NSD2 HMT inh, esBAF inh, Wnt bcat act, MITF TRPM1 HTS, CASP6 VEID inh)
COc1ccc(CN(C)C[C@@H]2OCCCC[C@H](C)Oc3ccc(NS(=O)(=O)c4ccc(OC)cc4)cc3C(=O)N([C@@H](C)CO)C[C@@H]2C)cc1	none (no result: NSD2 HMT inh, Wnt bcat act, MITF TRPM1 HTS, CASP6 VEID inh)
